# Screens as filed in PubChem.
# MC4R barr agon: agonists of human melanocortin 4 receptor (MC4R) beta-arrestin. P32245. U2OS MC4R beta-arrestin complementation, luminescence; percent of melanotan II response, DMSO zero. activation, % at 8.9 µM. hit rate 0.98% among 360,000. AID 540308;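 active = activation above a per-plate cutoff, the mean activation of sample wells on that plate plus 3 SD, cut at about 8% in these data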
# m5-HT2A agonist: agonists of mouse serotonin 5-HT2A receptor (HTR2A); hit rate 0.66% among 360,000; P35363; AID 624169; CHO-K1 mHTR2A beta-arrestin complementation, luminescence; percent of 30 µM serotonin response; activation, % at 7.6 µM;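 active = activation above a run cutoff, the mean activation of all tested compounds plus 3 SD, cut at about 14% in these data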;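 note: 0% = plate median of compound wells and 100% = 30 µM serotonin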
# MC4R antag cAMP: antagonists of human melanocortin 4 receptor (MC4R). MC4R-expressing cells, MTII-stimulated cAMP, LANCE TR-FRET. inhibition, % at 6.5 µM. hit rate 0.48% among 360,000;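 active = inhibition above its plate's cutoff, the mean of tested wells on that plate plus 3 SD, cut at about 29% in these data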;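 note: 0% = Melanotan II alone and 100% = Melanotan II plus saturating MCL0020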
#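 Material: human MC4R-expressing U2OS cells. Probe or stimulus: Melanotan II challenge. Dosing: 6.5 µM single dose. Times: 30-min compound, 1-h challenge, 1-h detection, room temperature. Technique: TR-FRET with Eu-cAMP and labeled anti-cAMP, 671 nm. Replication: singlicate.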
# PREPL inh: human PREPL enzyme inhibition; Q4J6C6; recombinant PREPL, fluorescence polarization activity-based probe; inhibition, % at 5.96 µM; hit rate 0.68% among 320,000; AID 2751; in the data active = inhibition above about 43%;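 note: 0% = enzyme with DMSO and 100% = wells lacking enzyme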
# Lipid droplet: hepatic lipid droplet formation modulation | inhibition, % at 6.5 µM | AML12 mouse hepatocytes, oleate lipid droplets, BODIPY imaging | hit rate 0.4% among 240,000 | AID 1656;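 active = lipid droplet intensity inhibited by at least 50%, with more than 500 cells counted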
#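 Test system: AML12 mouse liver cells; schedule: overnight exposure; technique: high-content imaging of BODIPY-stained droplets and DAPI nuclei; read-out: % inhibition of corrected integrated BODIPY droplet signal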
# NTR1 agonist: agonists of human neurotensin receptor NTR1; hit rate 0.17% among 330,000; activation, % at 20 µM; NTR1-U2OS beta-arrestin-GFP spot imaging, agonist mode; P30989;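 active = activation at or above 40% of the spot to cytoplasm intensity ratio, with at least 20 cells analyzed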;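 note: 0% = DMSO without peptide and 100% = 100 nM NTR1 peptide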
# Target sequence (P30989 whole entry, looked up): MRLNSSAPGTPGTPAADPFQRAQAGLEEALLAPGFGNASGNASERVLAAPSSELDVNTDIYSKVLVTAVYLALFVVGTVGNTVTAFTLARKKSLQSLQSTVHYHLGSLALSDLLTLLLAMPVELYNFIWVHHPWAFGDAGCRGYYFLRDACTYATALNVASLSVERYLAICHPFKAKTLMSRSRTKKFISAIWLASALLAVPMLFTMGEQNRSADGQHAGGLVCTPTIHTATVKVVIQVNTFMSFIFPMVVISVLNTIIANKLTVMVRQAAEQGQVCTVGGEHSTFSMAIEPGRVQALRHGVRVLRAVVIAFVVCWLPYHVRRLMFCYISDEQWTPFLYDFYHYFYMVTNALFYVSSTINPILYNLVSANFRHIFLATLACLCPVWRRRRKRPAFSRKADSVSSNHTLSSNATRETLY
# Starred values were filed as active, the others as inactive; . = no result shown. Most compounds without a hit are left out; they make up all but 2.7% or so of the library.
SMILES,MC4R barr agon,m5-HT2A agonist,MC4R antag cAMP,PREPL inh,Lipid droplet,NTR1 agonist
Cc1nn(-c2ccccc2)c(C)c1NC(=O)COC(=O)c1ccccc1OC(F)F,2.4,6.0,-5.4,-2.0,-17.5,2.1
O=C(CSc1nnc(COc2ccc(Cl)cc2Cl)o1)Nc1ccccn1,8.9*,6.9,5.8,6.6,-2.4,-0.2
Cc1cc2nc(C)n(CCCNC(=O)Nc3ccc(C#N)cc3)c2cc1C,-0.9,44.5*,0.0,0.3,.,-0.6
CC1=CC(=O)C(C(C)C)=CC1=NC(=O)c1ccc(C)cc1,0.5,-0.9,51.4*,7.3,-7.4,-0.3
O=c1c(Cl)c(Cl)cnn1Cc1ccc(F)cc1,-1.5,6.2,52.3*,-4.4,-7.6,6.9
N#C/C(=C(/O)c1cccs1)c1nc2ccccc2[nH]1,2.5,-1.7,8.6,76.7*,5.6,-0.4
COc1ccc(-c2csc(Cc3nnc(N4CCOCC4)n3-c3ccccc3)n2)cc1OC,-1.7,1.0,0.4,8.1,-7.6,-0.4
COc1ccc2sc(-c3ccccc3OC)c(-c3ccc(OCCN(C)C)cc3)c2c1,8.2,0.1,10.4,.,.,14.0
COc1ccc(-c2sc3ccccc3c2-c2ccc(OCCN3CCCCC3)cc2)cc1,-0.6,-0.3,4.7,13.7,.,9.1
O=C(COc1ccccc1)N[C@@H]1c2ccccc2CC[C@@H]1OCc1ccccc1,8.4*,-1.1,16.9,.,.,5.3
Nc1nc(-c2ccccc2)c(N=Nc2ccc(Cl)cc2)s1,0.3,-2.9,-1.6,-3.5,92.7*,0.9
COc1ccc(-c2cc(C(=O)NCc3ccc(Cl)cc3)no2)cc1OC,2.0,-6.5,0.2,19.2,-10.9,-0.3
CCOc1cc(C)c(S(=O)(=O)Nc2ccc(F)cc2)cc1C,15.7*,6.0,19.6,-1.2,0.3,4.7
Cc1ccc2nc(-c3ccc(NC(=O)CSc4ccccc4)cc3)[nH]c2c1,9.0*,-1.5,9.9,4.5,7.5,3.8
C/C(=C\c1ccc(N)cc1)c1nc2ccccc2[nH]1,-1.8,8.0,-3.0,5.3,-6.6,0.7
COc1ccc(OC)c(NC(=O)Nc2cccc3ccccc23)c1,0.3,-3.4,-3.5,9.2,36.8,2.9
COc1cc2ncnc(NCc3cccc(Cl)c3)c2cc1OC,-1.9,-0.7,6.0,9.4,50.9*,0.9
Cc1csc(=O)n1CCC(=O)OCC(=O)Nc1ccc(Cl)cn1,-2.4,-5.0,-0.5,15.6,.,-0.3
COc1ccc2nc(C)cc(SCC(=O)NNC(=O)COc3cccc4ccccc34)c2c1,0.6,8.3,-1.4,-11.3,16.3,12.8
CCCCNC(=O)c1ccc(/C=C2\Oc3ccccc3N(C)C2=O)cc1,9.2*,1.2,5.0,-15.6,3.2,0.6
O=C1CCCC[C@@H](O)[C@H](O)C[C@H](c2ccccc2)O1,.,1.2,.,.,.,.
CC(=O)N1CCN(c2cc(N3CCc4ccccc4C3)c(F)cc2[N+](=O)[O-])CC1,0.1,-1.8,-2.6,20.0,.,2.0
O=C(CNC(=O)c1sc2ccccc2c1Cl)NCc1cccc(C(F)(F)F)c1,9.4*,12.6,6.9,-4.2,.,1.2
O=C(/C=C\c1cn(-c2ccccc2)nc1-c1ccc2c(c1)OCCO2)N1CCOCC1,8.5*,4.2,6.9,-5.5,8.8,2.8
CCN(C(=O)CN1C(=O)NC2(CCc3ccccc32)C1=O)C1CCS(=O)(=O)C1 (configuration not stated),-4.1,-8.2,5.3,4.9,.,0.2
SMILES,MC4R barr agon,m5-HT2A agonist,MC4R antag cAMP,PREPL inh,Lipid droplet,NTR1 agonist
O=C(O)c1ccc(CSc2nnc(-c3ccccc3Br)o2)cc1,-1.1,16.3*,-1.6,-7.0,-7.3,0.2
COc1ccc(NC(=O)c2cc(-c3cc(F)ccc3OC)n[nH]2)c(OC)c1,-2.0,4.2,13.7,.,.,.
CCn1c2c(c(=N)c3c1CCC3)CCCC2,-2.0,0.1,-1.6,3.0,-0.1,1.2
CCN(CC)C(=O)c1csc([C@@H]2O[C@H](CO)[C@H](O)[C@H](O)[C@H]2O)n1,-0.7,-3.7,4.8,.,.,.
Cc1cc(C(=O)OCC(=O)Nc2cccc(S(N)(=O)=O)c2)c2ccccc2n1,-1.3,1.4,-2.3,-6.3,1.0,0.0
N#Cc1ccc(NC(=O)c2sc3cc(C(F)(F)F)cnc3c2-c2cccs2)cc1,-0.1,1.6,-7.0,-7.0,9.2,2.4
CCOC(=O)c1ccc(N/C=C\C(=O)c2cccc(OC)c2)cc1,9.4*,1.9,-6.3,-11.0,2.8,4.8
CCCN(CCC)Cc1c(C(=O)N/N=C/CCc2ccccc2)nnn1-c1nonc1N,9.2*,5.8,8.8,15.8,-27.9,2.1
CC(C)CCn1c(SCC(=O)NC2CCS(=O)(=O)C2)nc2cc(Cl)ccc2c1=O (configuration not stated),-3.7,5.2,2.2,2.9,.,1.4
CCc1c(C(=O)NNC(=S)Nc2ccc(S(=O)(=O)Nc3ncccn3)cc2)csc1C,0.3,3.1,3.0,17.5,3.0,-0.5
CCn1nc(NC(=O)Cc2ccc(OC)cc2)c2cc3cccc(C)c3nc21,9.3*,3.1,9.6,6.0,25.3,6.2
COc1cc(CNCc2ccccn2)ccc1OCc1ccc(Cl)c(Cl)c1,3.2,-6.9,-2.0,49.3*,-7.1,0.0
C=C(C)COc1ccc(-c2[nH]ncc2-c2ccccc2OC)c(O)c1,9.2*,-4.9,1.7,16.4,.,5.8
CC12CCC(=O)N1C(C(=O)NNC(=O)c1ccc(Br)cc1)CS2 (configuration not stated),-0.8,1.0,5.9,0.5,.,1.2
CCN(CC)C(=O)C(=O)Nc1ccc(OC)c(Cl)c1,-0.6,0.4,11.4,4.7,10.8,1.5
COC(=O)C(C)NC(=S)N1CCN(c2c(F)cc3c(=O)c(C(=O)O)cn(C4CC4)c3c2OC)CC1C (configuration not stated),-0.5,-3.4,20.1,2.6,2.4,-0.9
O=C(Nc1cnn(Cc2ccc(F)cc2)c1)c1cc2nc(-c3ccco3)cc(C(F)(F)F)n2n1,9.2*,-0.2,4.2,18.7,.,4.7
Nc1nc(Nc2cccc3ccccc23)nc(C2CCCC2=O)n1 (configuration not stated),.,.,.,1.5,.,2.7
Cc1ccc(C(=O)OC(C(=O)Nc2ccc(Cl)cc2C(F)(F)F)c2ccccc2)cc1 (configuration not stated),9.5*,-2.6,5.6,0.2,-26.2,0.8
CNC(=O)COC(=O)c1ccccc1C(=O)c1ccc(Cl)c([N+](=O)[O-])c1,-1.6,-3.6,26.0,.,0.4,.
Brc1ccc(CSc2ccc3nnc(-c4ccccn4)n3n2)cc1,0.8,-8.2,-11.5,45.1*,4.7,9.9
CCOC(=O)C1=C(Cn2cnc3ccccc32)NC(=O)NC1c1cc(C)ccc1C (configuration not stated),7.3,58.7*,-2.0,8.0,16.5,1.2
Cc1nc(N/N=C/c2ccc(Br)cc2)cc(N2CCOCC2)n1,8.3*,-3.6,11.3,4.4,23.8,2.5
